Experimental data reported in the RNAGym collection of RNA variant scans (doi:10.1126/science.aae0568).
Fewer inactive variants are shown than the library holds.

B1: tRNA (parent)
chain: GUUCCGUUGGCGUAAUGGUAACGCGUCUCCCUCCUAAGGAGAAGACUGCGGGUUCGAGUCCCGUACGGAACG

Variants of: B1
Experiment: yeast fitness relative to wild type (ratio to wild type); higher = fitter; tRNA-Arg(CCU), competitive growth, 37 C, YPD
Summary of the method: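 Start and end populations of a pooled competition were compared by 100-nucleotide paired-end sequencing of gene amplicons. The Saccharomyces cerevisiae strains carried tRNA-Arg(CCU) gene variants at the native genomic locus, synthesised with a 3% per-site mutation rate at 69 sites, and competed in YPD at 37°C for 24 hours in six parallel replicates. Darwinian fitness relative to wild type was based on the change in genotype frequencies. Genotypes required ≥ 100 starting reads, and estimates < 0.5 were set to 0.5.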

| Variant | yeast fitness |
| --- | --- |
| A15U C24G A42C U64C | ≤ 0.5 |
| C5U A14C A70U | ≤ 0.5 |
| G41C G48C | 0.813 |
| C29U U35A C61G | ≤ 0.5 |
| C5A A15U C31G G39A A57U C60A | ≤ 0.5 |
| C29G C55U A65C A70U | 0.532 |
| C11A C29G C60U G67A A69U | ≤ 0.5 |
| U7C G25C A42G | 0.567 |
| U3C C30G A42C | ≤ 0.5 |
| C33G C34U A65U | 0.629 |
| U53C G68C | 0.846 |
| U8C G10C C46U C66U | ≤ 0.5 |
| G10C A15G G18A U35A G44A | ≤ 0.5 |
| U32C G38C G52C | ≤ 0.5 |
| U32C G51A A70U | 0.868 |
| C30U C55A C62U | ≤ 0.5 |
| C5G G58A | 0.957 |
| U19A A40G C55G | ≤ 0.5 |
| C4G A40G A42U | ≤ 0.5 |
| C11G A20C C24G G58A G67C | ≤ 0.5 |
| U3C G6C A14U G25A G38A U47A | ≤ 0.5 |
| G6A G23C G41C C49U | ≤ 0.5 |
| C31U C61U G68C | ≤ 0.5 |
| G6C C34A | 0.611 |

| Variant | yeast fitness |
| --- | --- |
| U26G C27G C33U G39C U47C C49U | ≤ 0.5 |
| U8A C31A | 0.605 |
| U7G C11G C34U G41A C46U | ≤ 0.5 |
| C5U A14U U32A U54C C55U | ≤ 0.5 |
| C5U U13A C24U A45C | 0.671 |
| A40C U53C U59A C66U | ≤ 0.5 |
| U8G C33G U54A U59A G67A | ≤ 0.5 |
| G6A C24U A37U A40U | ≤ 0.5 |
| C29A C60A | 0.616 |
| U26G A42U | 0.795 |
| G6C A37C | 0.693 |
| C11U C46U U59C | 0.767 |
| C27A U28A G41A G48A A65G | ≤ 0.5 |
| C4U G12A A45C C49U | ≤ 0.5 |
| A15C A43U C49G | 0.515 |
| A21G C29G C46U C60U G67C | ≤ 0.5 |
| C5U C11A U26A C29U C30A C31U C60U C61U | ≤ 0.5 |
| U7C C11G C24A U47A U64C G67U | ≤ 0.5 |
| G18A C31U G41A | 0.647 |
| G18C C24U C29G C30G | 0.593 |
| C11A C31A G44C C60A | ≤ 0.5 |
| U35A A43C C49A | 0.566 |
| C5G U16C C24U | ≤ 0.5 |
| C46U U53C | 0.854 |

| Variant | yeast fitness |
| --- | --- |
| G10C A14C G58A | ≤ 0.5 |
| U3A C5G U7C U35A A40U C46G U53A G68C | ≤ 0.5 |
| C46A C62U | 1.02 |
| C5U U32A C34A A65C | ≤ 0.5 |
| G41A C62U | 0.844 |
| U19C C31A | 0.768 |
| A14U U16A A65U | 0.626 |
| C4U A20U A40U G67C | ≤ 0.5 |
| C5A U16C A21C C33U A40G A43U U54G C62G | ≤ 0.5 |
| A15U G63A | 0.675 |
| U19G C31U U32A A45U A70U | ≤ 0.5 |
| U3C C5U G68A | ≤ 0.5 |
| C46A U59G | 1.06 |
| C27A G41C C66U | 0.689 |
| A15G U32C A37G C55A | ≤ 0.5 |
| C27U A43C C49U | 0.757 |
| G10C U26A C33U A70G | ≤ 0.5 |
| A14G C62G | 0.688 |
| C5A C22G A65C | 0.582 |
| C5G A21G C49A U54C A65G | ≤ 0.5 |
| C46G C60A | 0.576 |
| C22A C30G C34G | ≤ 0.5 |
| U19A U26C | 0.834 |
| C61G C62A | 0.503 |

| Variant | yeast fitness |
| --- | --- |
| G12A A20G U28A C55A G56A | 0.537 |
| G56A G68A | 1.04 |
| C4A C5A C11U A20U A69C | ≤ 0.5 |
| C24G G38C A65C | 0.513 |
| C4G G6C C34G A42G C46G | ≤ 0.5 |
| G9A A40C G68A | ≤ 0.5 |
| U2A C31A A40U U53G G56C C62G | ≤ 0.5 |
| U28A G39A U64G | ≤ 0.5 |
| G56A C62A | 0.697 |
| G10A U19A | 0.729 |
| C24G C46A | 0.937 |
| C5U A37C G52C | ≤ 0.5 |
| A14G C24U C55A G63C | ≤ 0.5 |
| C5G C49G | 0.84 |
| A14C C29G | ≤ 0.5 |
| C5A G17C G39C | ≤ 0.5 |
| G9A U26C C49U | 0.685 |
| C5A A21C U54C | ≤ 0.5 |
| A14U G23A U32C | ≤ 0.5 |
| C5A C22U C27G C30G | ≤ 0.5 |
| C34G C62G C66G A69C | ≤ 0.5 |
| C4U G38A U47C | 0.501 |
| C5G G10A C11G U16G C33G C66U | ≤ 0.5 |
| C30G C31U G56A C62U A69G | ≤ 0.5 |

| Variant | yeast fitness |
| --- | --- |
| G50C C60U C62A | 0.676 |
| U3A C11G | 0.643 |
| U3C C31U G58C | 0.712 |
| U26G C27G U47A U54C C62U | ≤ 0.5 |
| C30U A45C G48A G58A G67U | ≤ 0.5 |
| U35C G58A C60U | ≤ 0.5 |
| A21G U64A | 0.877 |
| C4A C31U C46A | 0.726 |
| C30G C60G | 0.521 |
| C4U A20G C30A | 0.81 |
| U8C C11U C46U C49A | ≤ 0.5 |
| A14C C24U U35C C55U | ≤ 0.5 |
| A14U A57C C60G C61A | 0.601 |
| U8C C30G C31G C55U | ≤ 0.5 |
| U2A A20G G58C | 0.973 |
| C30G G68A | 0.698 |
| A20G C46U G50C C61A | 0.572 |
| G6A G18A G41C | ≤ 0.5 |
| G6A A20G A45G | 0.803 |
| U2C G58A G68C | 0.645 |
| G25C C61A | 0.75 |
| C34U C49U | 0.866 |
| C11U U35C A42G | ≤ 0.5 |
| C11G A21G A40G | ≤ 0.5 |

| Variant | yeast fitness |
| --- | --- |
| U2A C55A | 0.714 |
| C4U G44C G67A | 0.768 |
| G38A A43G | 0.607 |
| G6C A42C C49U C62U | ≤ 0.5 |
| G52A C61U G68A | 0.561 |
| U3C C29G C33A | ≤ 0.5 |
| C22U C30U U47A | ≤ 0.5 |
| C4G U7G G12C A20U G63A C66A | ≤ 0.5 |
| U8A C24G | ≤ 0.5 |
| C24U U47A | 0.683 |
| A15U C46G C61A A70U | ≤ 0.5 |
| C29G A40C A43G A45C U47C C62U A69C | ≤ 0.5 |
| A14G A36G G48A | 0.555 |
| G10C C49U C66G | ≤ 0.5 |
| A40U A65C A69U | 0.699 |
| A14U C31G G38A C66U | ≤ 0.5 |
| C34G A36C C55G | ≤ 0.5 |
| C11G A42G U54C A57C | ≤ 0.5 |
| U8C G23A C30U C55A | ≤ 0.5 |
| G10C G56C | 0.553 |
| G18C U19C A21G C61U | ≤ 0.5 |
| A14U G48C | 0.714 |
| U7C A37U | 0.625 |
| C5U A14C C62A | 0.504 |

| Variant | yeast fitness |
| --- | --- |
| U2A A36G | 0.985 |
| U8G U26A G52A | 0.59 |
| C5G A21G A45U A69U | 0.634 |
| A20U G68A A69C | 0.639 |
| C22A | 1 |
| A14C G56C | 0.567 |
| A21G U53A U54A | ≤ 0.5 |
| U3A A65U | 0.704 |
| U26C C46U | 0.928 |
| U8C G10C A15C A43C | ≤ 0.5 |
| U2G C4U C27A C66A | ≤ 0.5 |
| C4G C49G G56U U64C A65C A70C | 0.635 |
| C4A A70C | 0.993 |
| U28C G39C G44C G58A | ≤ 0.5 |
| U7C C46A | 0.798 |
| G10C C31G C33U C60U | ≤ 0.5 |
| A14C A20G C22U C49G G56C | ≤ 0.5 |
| A42C C61U | 0.668 |
| A15G C66U | 0.887 |
| G6C C55A | 0.717 |
| G6A C27G | 0.758 |
| G23C A36U G51C | ≤ 0.5 |
| G9A G44A G48A G50C | ≤ 0.5 |
